In ChEMBL document CHEMBL2401717, “Synthesis and bioactive evaluation of novel hybrids of metronidazole and berberine as new type of antimicrobial agents and their transportation behavior by human serum albumin” (Bioorg Med Chem, 2013):

Key:
[1] = test system: Candida albicans; test: Antifungal activity against Candida albicans after 24 hrs by twofold broth dilution method; assay type: functional
In short: (§1)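 MIC by NCCLS-recommended twofold broth microdilution, run in triplicate. Strains: B. subtilis ATCC6633, E. coli DH52, M. luteus ATCC4698, P. vulgaris ATCC6896, S. dysenteriae, S. aureus ATCC25923, MRSA N315, C. albicans ATCC76615, C. mycoderma. References were chloromycin, norfloxacin and berberine for bacteria, and fluconazole for fungi.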

[2] = Octanol-water partition coefficient, log P of the compound after 24 hrs by UV-Vis spectrophotometry; assay type: physicochemical
[3] = test system: Candida; test: Ratio of fluconazole MIC to compound MIC for Candida mycoderma; assay type: functional
In short: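 MICs for the compound and for fluconazole against Candida mycoderma were measured in parallel by twofold broth microdilution in 96-well plates, following NCCLS guidance, in triplicate. The ratio was then taken from the two MICs.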

[4] = test system: Bacillus subtilis; test: Antibacterial activity against Bacillus subtilis after 24 hrs by twofold broth dilution method; assay type: functional; in short: as §1
[5] = test system: Shigella dysenteriae; test: Antibacterial activity against Shigella dysenteriae after 24 hrs by twofold broth dilution method; assay type: functional; in short: as §1
[6] = test system: Micrococcus luteus; test: Antibacterial activity against Micrococcus luteus ATCC 4698 after 24 hrs by twofold broth dilution method; assay type: functional; settings: ATCC 4698, 24 h; in short: as §1
[7] = Solubility of the compound in phosphate buffer at pH 7.5 after 20 hrs by UV spectrophotometry; assay type: physicochemical
In short: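 Phosphate buffer pH 7.5 added to solid; suspension sonicated 10 min, then shaken at room temperature for 20 h and centrifuged. Supernatant concentration read by UV absorbance against a regression calibration curve (278 and 340 nm).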

[8] = test system: Candida; test: Antifungal activity against Candida mycoderma after 24 hrs by twofold broth dilution method; assay type: functional; in short: as §1
[9] = test system: Staphylococcus aureus; test: Antibacterial activity against methicillin-resistant Staphylococcus aureus N315 after 24 hrs by twofold broth dilution method; assay type: functional; settings: N315, 24 h; in short: as §1
[10] = Stability of the compound at 30 to 80 degC after 30 mins by UV spectrophotometry; assay type: physicochemical; settings: 0.5 h
In short: (§2)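 Stability followed by UV spectrometry across pH 6.5–8.5 and temperatures 30–80 °C.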

[11] = test system: Proteus vulgaris; test: Antibacterial activity against Proteus vulgaris after 24 hrs by twofold broth dilution method; assay type: functional; in short: as §1
[12] = target: T1, Albumin (Homo sapiens, UniProt P02768); test: Binding affinity to human serum albumin assessed as decrease in fluorescence quenching at 286K by UV-Vis spectroscopy; assay type: ADME; settings: isolated protein
T1 sequence (P02768 whole entry): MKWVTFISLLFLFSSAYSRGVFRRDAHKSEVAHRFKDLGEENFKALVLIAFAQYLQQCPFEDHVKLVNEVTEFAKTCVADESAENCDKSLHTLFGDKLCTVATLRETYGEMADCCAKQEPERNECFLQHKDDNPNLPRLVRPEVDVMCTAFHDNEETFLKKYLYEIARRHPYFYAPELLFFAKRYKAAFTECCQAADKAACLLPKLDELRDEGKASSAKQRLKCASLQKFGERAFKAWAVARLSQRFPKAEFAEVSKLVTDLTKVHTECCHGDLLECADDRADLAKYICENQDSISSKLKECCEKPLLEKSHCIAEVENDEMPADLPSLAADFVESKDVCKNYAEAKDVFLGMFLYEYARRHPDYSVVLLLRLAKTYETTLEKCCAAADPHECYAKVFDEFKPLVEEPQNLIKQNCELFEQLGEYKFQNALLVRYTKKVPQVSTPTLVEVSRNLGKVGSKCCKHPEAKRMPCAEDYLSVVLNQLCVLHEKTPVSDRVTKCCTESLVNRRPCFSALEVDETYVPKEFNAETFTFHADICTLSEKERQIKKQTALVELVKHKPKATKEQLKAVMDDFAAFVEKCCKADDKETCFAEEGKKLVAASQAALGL
In short: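 Fluorescence of HSA fixed at 1.0 × 10^-5 mol L^-1, titrated with compound in 0.2 × 10^-5 mol L^-1 steps. Excitation 295 nm, emission scanned 300–450 nm, slits 2.5 nm, 1.0 cm quartz cells. Spectra recorded at several temperatures (286, 295, 298, 304, 310 K are cited in places). Data fitted by Stern–Volmer, modified Stern–Volmer and Scatchard equations to give binding constants and site number.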

[13] = test system: Pseudomonas aeruginosa; test: Antibacterial activity against Pseudomonas aeruginosa after 24 hrs by twofold broth dilution method; assay type: functional
In short: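 Twofold broth dilution in 96-well microplates following NCCLS guidance; MIC read as the endpoint; tests run in triplicate.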

[14] = test system: Pseudomonas aeruginosa; test: Ratio of clinafloxacin MIC to compound MIC for Pseudomonas aeruginosa; assay type: functional
[15] = test system: Staphylococcus aureus; test: Antibacterial activity against Staphylococcus aureus ATCC 25923 after 24 hrs by twofold broth dilution method; assay type: functional; settings: ATCC 25923, 24 h; in short: as §1
[16] = target: T1, Albumin; test: Binding affinity to human serum albumin by UV-Vis spectrophotometry; assay type: ADME; settings: isolated protein
In short: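 HSA UV–vis absorption spectrum compared with the difference spectrum of HSA–compound complex minus compound at equal concentration; recorded at room temperature in 1.0 cm quartz cells.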

[17] = Stability of the compound at pH 6.5 to 8.5 after 30 mins by UV spectrophotometry; assay type: physicochemical; settings: buffer, pH 6.5, 0.5 h; in short: as §2
[18] = test system: Escherichia coli; test: Antibacterial activity against Escherichia coli DH52 after 24 hrs by twofold broth dilution method; assay type: functional; settings: DH52, 24 h; in short: as §1
[19] = test system: Escherichia coli; test: Ratio of chloromycin MIC to compound MIC for Escherichia coli DH52; assay type: functional
[20] = test system: Staphylococcus aureus; test: Ratio of berberin MIC to compound MIC for Staphylococcus aureus ATCC 25923; assay type: functional
[21] = test system: Bacillus subtilis; test: Ratio of chloromycin MIC to compound MIC for Bacillus subtilis; assay type: functional
[22] = test system: Staphylococcus aureus; test: Ratio of chloromycin MIC to compound MIC for Staphylococcus aureus ATCC 25923; assay type: functional

Row | SMILES | MIC [1] | logP at 24 h [2] | MIC [4] | MIC [5] | MIC [6] | solubility at 20 h [7] | MIC [8] | MIC [9] | Stability [10] | MIC [11] | MIC [13] | MIC [15] | Stability [17] | MIC [18] | further results
1 | COc1ccc2cc3[n+](cc2c1OCCN(CCn1cncc1[N+](=O)[O-])Cc1ccc(F)cc1F)CCc1cc2c(cc1-3)OCO2.[Cl-] | 8 µg/mL | 0.52 | 32 µg/mL | 4 µg/mL | 8 µg/mL | 98.1 µg/mL | 1 µg/mL | 16 µg/mL | Stable | 4 µg/mL | 8 µg/mL | 8 µg/mL | Stable | 8 µg/mL | Ratio [3]: 4; Activity [12]: Active; Ratio [14]: 2; Activity [16]: Active
2 | COc1ccc2cc3[n+](cc2c1OCCN(CCn1cncc1[N+](=O)[O-])Cc1ccccc1Cl)CCc1cc2c(cc1-3)OCO2.[Cl-] | 4 µg/mL | 0.56 | 4 µg/mL | 8 µg/mL | 32 µg/mL | 86.4 µg/mL | 32 µg/mL | 8 µg/mL | Stable | 16 µg/mL | 8 µg/mL | 2 µg/mL | Stable | 4 µg/mL | Ratio [19]: 4; Ratio [20]: 8; Ratio [21]: 4; Ratio [22]: 8
